Measurements: PubChem BioAssay
Records with an inconclusive call do not appear.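 How the source made its calls, unless noted: active means growth inhibition above 25% in both replicates, a cutoff set 3 SD above the mean; inconclusive means above 25% in only one replicate; inactive means the rest.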

Assays:
[1] = OD615 S. cerevisiae growth inhibition, permissive medium, pilot counter-assay, permissive growth control for S. cerevisiae lifespan shortening project (AID 705); conditions: OD615, 24 h, at 10 µM, stronger effect = higher value
Procedure, shortened: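 Test system: Saccharomyces cerevisiae strain carrying genetically modified DeaD replicative-lifespan system; buffer or medium: SC raffinose/galactose permissive medium; dosing: one dose 10 µM, DMSO 0.25% final; times: 24 h exposure, 30 °C; measured by: OD at 615 nm; read-out basis: growth inhibition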

[2] = Restrictive medium S. cerevisiae growth inhibition, OD615, pilot screen of yeast lifespan reduction project, restrictive growth control (AID 706;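 active means growth inhibition above a set limit, 3 SD over mean compound inhibition, in both replicates, cut at about 43% in these data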;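 further: modified DeaD lifespan yeast strain shifted to restrictive glucose medium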); conditions: OD615, 48 h, at 10 µM, stronger effect = higher value
Procedure, shortened: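 material = engineered S. cerevisiae DeaD strain | buffer or medium = glucose-based CSMM-D restrictive medium | dosing = one concentration, 10 µM final, 0.25% DMSO | schedule = 4 h pre-growth plus 48 h compound exposure, 30 °C | detection = OD615 absorbance reading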

[3] = viability gain of MRP-1-high H69AR cells under doxorubicin, pilot screen, MRP-1 activator project, CellTiter-Glo, duplicate (AID 807;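 active means viability increase at or above a cutoff of the median across tested compounds plus 3 SD, cut at about 8.5% in these data, passing the limit was not always enough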;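 further: compound pretreatment 18-22 h then 72 h combined with doxorubicin; 0% = doxorubicin alone and 100% = vehicle without doxorubicin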); conditions: H69AR viability with doxorubicin, CellTiter-Glo luminescence; at 10 µM; stronger effect = higher value
[4] = growth suppression of beta-catenin knockout HCT116, pilot screen, human colon tumor cells (AID 823;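 active means cell viability at or below a set limit in both duplicate runs, the limit being the all-compound median minus 4 SD, cut at about 23% in these data, passing the limit was not always enough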;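 further: 0% = wells killed by 20 µM Hyamine and 100% = untreated DMSO cell wells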); conditions: CellTiter-Glo, 60 h, at 10 µM, stronger effect = lower value
[5] = growth suppression of PTEN-deleted HCT116, pilot screen, cell-based, HCT116 clonal line, CellTiter-Glo (AID 824;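 active means viability at or below 27.92% in each of two runs, the all-compound median minus 4 SD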;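 further: 0% = 20 µM Hyamine control and 100% = vehicle cell control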); conditions: 60 h, at 10 µM, stronger effect = lower value
[6] = inhibitors of the yeast RAM network, pilot screen, dse1pr::URA3 reporter, 5-FOA selection (AID 869;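 active means inhibition over a set limit, the all-compound mean plus 3 SD, in both replicate runs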;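 further: 0% = DMSO wells with no growth and 100% = 10 µM 1-NA-PP1 with full growth; RAM network block rescues cells from 5-FOA so hits raise OD615 growth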); conditions: S. cerevisiae dse1pr::URA3 5-FOA growth, OD615, 2 d; at 10 µM; stronger effect = higher value; strain carries analog-sensitive mutant Cbk1 kinase
[7] = RAM signaling pathway blockade in yeast – S. cerevisiae, Pdr1DBD-CYC8 efflux-inhibited sensitized strain, primary screen (AID 1298;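 active means RAM network inhibition above 8.4% in each of two replicates, 3 SD over the compound average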;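 further: 0% = DMSO untreated cells without growth and 100% = 10 µM 1-NA-PP1 full growth; higher means more yeast growth rescued from 5-FOA killing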); conditions: S. cerevisiae cbk1-as DSE1-URA3 strain, 5-FOA growth OD615, 2 d; at 50 µM; stronger effect = higher value

Cc1c(C(=O)NCc2cccnc2)sc2nc(-c3ccccc3)cn12
inactive: growth inhibition [1] -4.69% | growth inhibition [2] 8.62% | viability increase [3] 0.16% | viability [4] 101% | viability [5] 89.5% | inhibition [6] 2.61% | RAM network inhibition [7] 7.67%

COc1ccc(NC(=O)C2CCCN(S(=O)(=O)c3cccnc3)C2)c(OC)c1 (stereo unspecified)
inactive: growth inhibition [1] -9.3% | growth inhibition [2] -2.6% | viability increase [3] 1.08% | viability [4] 104% | viability [5] 97.1% | inhibition [6] 1.57% | RAM network inhibition [7] -0.22%

O=C(OCCN1C(=O)c2ccccc2C1=O)c1cccs1
inactive: growth inhibition [1] -5.91% | growth inhibition [2] -1.62% | viability increase [3] -1.54% | viability [4] 104% | viability [5] 100% | inhibition [6] 0.61% | RAM network inhibition [7] 2.97%

CCc1ccc(S(=O)(=O)NCc2csc(-c3cccnc3)n2)s1
inactive: growth inhibition [1] -13.1% | growth inhibition [2] 1.16% | viability increase [3] -0.39% | viability [4] 103% | viability [5] 101% | inhibition [6] 2.68% | RAM network inhibition [7] 2.28%

CCN1CCN(S(=O)(=O)c2ccc3[nH]c(=O)oc3c2)CC1
inactive: growth inhibition [1] -9.66% | growth inhibition [2] -6.6% | viability increase [3] -0.48% | viability [4] 104% | viability [5] 107% | inhibition [6] 1.5% | RAM network inhibition [7] 4.74%

O=C(C1CC1)N1CCc2cc(Br)cc(S(=O)(=O)NC3CCCCC3)c21
inactive: growth inhibition [1] -3.11% | growth inhibition [2] -25.8% | viability increase [3] 1.71% | viability [4] 88.5% | viability [5] 89.4% | inhibition [6] 0.275% | RAM network inhibition [7] 5.54%

CCCn1c(CNC(=O)c2cccs2)nc2ccccc21
inactive: growth inhibition [1] -9.53% | growth inhibition [2] -7.64% | viability increase [3] -1.28% | viability [4] 101% | viability [5] 103% | inhibition [6] 2.32% | RAM network inhibition [7] 2.11%

CCCCn1c(=O)[nH]c2ccccc21
inactive: growth inhibition [1] -4.76% | growth inhibition [2] -21.1% | viability increase [3] -1.44% | viability [4] 106% | viability [5] 104% | inhibition [6] 1.69% | RAM network inhibition [7] 2.05%

COc1ccc(C(=O)c2cn[nH]c2-c2cc(Cl)ccc2O)cc1
inactive: growth inhibition [1] 3.93% | growth inhibition [2] 4.28% | viability increase [3] -1.77% | viability [4] 87.7% | viability [5] 78.7% | inhibition [6] 1.17% | RAM network inhibition [7] 3.53%

CN1CCN(C(=O)c2ccc3c(c2)N(Cc2ccc(Cl)cc2)C(=O)c2ccccc2S3=O)CC1 (stereo unspecified)
inactive: growth inhibition [1] -0.89% | growth inhibition [2] -13.2% | viability increase [3] -4.61% | viability [4] 80.3% | viability [5] 83% | inhibition [6] 0.215% | RAM network inhibition [7] 1.3%

CCN1C(=O)NC(c2cccnc2)C(C(=O)OC)=C1C (stereo unspecified)
inactive: growth inhibition [1] -17.7% | growth inhibition [2] -5.54% | viability increase [3] -1.3% | viability [4] 99.5% | viability [5] 99.9% | inhibition [6] 0.735% | RAM network inhibition [7] 0.25%

CCN1CCN(c2ncnc3c2sc2nc(N4CCOCC4)c4c(c23)CCC4)CC1
inactive: growth inhibition [1] -5.5% | growth inhibition [2] -14.1% | viability increase [3] -4.51% | viability [4] 85.1% | viability [5] 86.3% | inhibition [6] 0.195% | RAM network inhibition [7] 5.27%

CCOc1ccccc1N1CCN(S(=O)(=O)CC)CC1
inactive: growth inhibition [1] -0.885% | growth inhibition [2] 4.05% | viability increase [3] -1.83% | viability [4] 94.9% | viability [5] 97.6% | inhibition [6] 0.455% | RAM network inhibition [7] 6.05%

O=C(CCCCCn1c(=O)[nH]c2ccsc2c1=O)N1CCN(C2CCCCC2)CC1
inactive: growth inhibition [1] -5.63% | growth inhibition [2] -0.345% | viability increase [3] -1.81% | viability [4] 95.3% | viability [5] 92.3% | inhibition [6] 1.38% | RAM network inhibition [7] 3%

COc1ccccc1C1C(C(N)=O)=C(C)Nc2nc(-c3ccc(Cl)cc3)nn21 (stereo unspecified)
inactive: growth inhibition [1] -5.66% | growth inhibition [2] 0.335% | viability increase [3] -1.26% | viability [4] 95% | viability [5] 92.4% | inhibition [6] -0.455% | RAM network inhibition [7] -1.72%

O=S(=O)(NCCc1cn2ccccc2n1)c1ccc2c(c1)OCCO2
inactive: growth inhibition [1] -2.27% | growth inhibition [2] -2.71% | viability increase [3] -2.56% | viability [4] 105% | viability [5] 97% | inhibition [6] 1.62% | RAM network inhibition [7] 2.25%

Cc1ccc(-n2ncc3c(NCCCN4CCOCC4)ncnc32)c(C)c1
inactive: growth inhibition [1] -6.19% | growth inhibition [2] 6.86% | viability increase [3] -1.79% | viability [4] 96.1% | viability [5] 93.9% | inhibition [6] 2.75% | RAM network inhibition [7] 0.42%

O=C(CCSCCc1ccccn1)Nc1nccs1
inactive: growth inhibition [1] 6.12% | growth inhibition [2] 8.44% | viability increase [3] -0.56% | viability [4] 102% | viability [5] 94.8% | inhibition [6] 2.55% | RAM network inhibition [7] 0.66%
